The test system of experiment [1] is Human immunodeficiency virus 1. The experiment can be described thus: Inhibitory activity tested against the HIV-1 in CEM cells. In kind it is functional, organism-based. The settings on record: Human immunodeficiency virus 1, CCRF-CEM. The gist of the method:
(§1)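 HIV-1-induced cytopathicity in CEM 4 or MT-4 cell cultures was assessed by counting viable cells after MTT (3-(4,5-dimethylthiazol-2-yl)-2,5-diphenyltetrazolium bromide) staining. IC50 is the concentration that inhibits cytopathicity by 50%. For routine testing, the highest concentration was generally 3 µM, because solubility was limited above 10 µM.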

The test system of experiment [2] is Human immunodeficiency virus 1. The experiment can be described thus: Inhibitory activity tested against the HIV-1 in MT-4 cells. In kind it is functional, organism-based. The settings on record: Human immunodeficiency virus 1, MT4. The gist of the method:
as §1

As usually defined, the IC50 is the point on the concentration scale where inhibition reaches its midpoint.

In the case of `C=C(C)[C@@H]1CC[C@]2(C(=O)NCCCCCCCC(=O)N[C@@H](CO)C(=O)O)CC[C@]3(C)[C@H](CCC4[C@@]5(C)CC[C@H](O)C(C)(C)[C@@H]5CC[C@]43C)[C@@H]12` (stereo not given in full), the IC50 in experiment [1] and in experiment [2] was 250 nM in each case. On to `C=C(C)[C@@H]1CC[C@]2(C(=O)NCCCCCCCC(=O)N3CCC[C@H]3C(=O)O)CC[C@]3(C)[C@H](CCC4[C@@]5(C)CC[C@H](O)C(C)(C)[C@@H]5CC[C@]43C)[C@@H]12` (stereo not given in full), for which the IC50 came to 640 nM in experiment [1] and 58 nM in experiment [2]. As to `C=C(C)[C@@H]1CC[C@]2(C(=O)NCCCCCCCC(=O)NCC(C)C(=O)O)CC[C@]3(C)[C@H](CCC4[C@@]5(C)CC[C@H](O)C(C)(C)[C@@H]5CC[C@]43C)[C@@H]12` (stereo not given in full), half-maximal inhibition in experiment [1] (IC50) required 130 nM. For `C=C(C)[C@@H]1CC[C@]2(C(=O)NCCCCCCCCC(=O)O)CC[C@]3(C)[C@H](CCC4[C@@]5(C)CC[C@H](O)C(C)(C)[C@@H]5CC[C@]43C)[C@@H]12` (stereo not given in full), the IC50 is 420 nM in experiment [1] and 3400 nM in experiment [2].

Regarding `C=C(C)[C@@H]1CC[C@]2(C(=O)NCCCCCCCC(=O)NCCC(=O)O)CC[C@]3(C)[C@H](CCC4[C@@]5(C)CC[C@H](O)C(C)(C)[C@@H]5CC[C@]43C)[C@@H]12` (stereo not given in full), the IC50 in experiment [1] amounted to 100 nM; in experiment [2], 94 nM. `C=C(C)[C@@H]1CC[C@]2(C(=O)NCCCCCCCC(=O)N[C@@H](CCCCN)C(=O)O)CC[C@]3(C)[C@H](CCC4[C@@]5(C)CC[C@H](O)C(C)(C)[C@@H]5CC[C@]43C)[C@@H]12` (stereo not given in full): the IC50 in experiment [1] was determined as 10000 nM. This counts as double-digit micromolar. With `C=C(C)[C@@H]1CC[C@]2(C(=O)NCCCCCCCC(=O)Nc3cccc(C(=O)O)c3)CC[C@]3(C)[C@H](CCC4[C@@]5(C)CC[C@H](O)C(C)(C)[C@@H]5CC[C@]43C)[C@@H]12` (stereo not given in full), the midpoint of inhibition in experiment [1], the IC50, lay at 80 nM.

Turning to `C=C(C)[C@@H]1CC[C@]2(C(=O)NCCCCCCCNC(=O)CCC(=O)O)CC[C@]3(C)[C@H](CCC4[C@@]5(C)CC[C@H](O)C(C)(C)[C@@H]5CC[C@]43C)[C@@H]12` (stereo not given in full), the IC50 in experiment [1] worked out at 95 nM; in experiment [2], 53 nM.

Consider `C=C(C)[C@@H]1CC[C@]2(C(=O)NCCCCCCCC(=O)N[C@H](CCC(=O)O)CC(C)C)CC[C@]3(C)[C@H](CCC4[C@@]5(C)CC[C@H](O)C(C)(C)[C@@H]5CC[C@]43C)[C@@H]12` (stereo not given in full), for which the IC50 was 52 nM in experiment [1] and 85 nM in experiment [2]. For `C=C(C)[C@@H]1CC[C@]2(C(=O)NCCCCCCCC(=O)N[C@@H](CC(C)C)[C@@H](O)CC(=O)O)CC[C@]3(C)[C@H](CCC4[C@@]5(C)CC[C@H](O)C(C)(C)[C@@H]5CC[C@]43C)[C@@H]12` (stereo not given in full), the IC50 in experiment [1] is 50 nM; in experiment [2], 40 nM.

In experiment [1], `C=C(C)[C@@H]1CC[C@]2(C(=O)NCCCCCCCNC(=O)c3ccccc3C(=O)O)CC[C@]3(C)[C@H](CCC4[C@@]5(C)CC[C@H](O)C(C)(C)[C@@H]5CC[C@]43C)[C@@H]12` (stereo not given in full) showed a half-maximal inhibitory concentration (IC50) of 1800 nM. Turning to `C=C(C)[C@@H]1CC[C@]2(C(=O)NCCCCCCCC(=O)N(C)CC(=O)O)CC[C@]3(C)[C@H](CCC4[C@@]5(C)CC[C@H](O)C(C)(C)[C@@H]5CC[C@]43C)[C@@H]12` (stereo not given in full), the IC50 in experiment [1] was found to be 250 nM; in experiment [2] it was 333 nM.

With `C=C(C)[C@@H]1CC[C@]2(C(=O)NCCCCCCCC(=O)N[C@@H](Cc3ccccc3)[C@@H](O)CC(=O)O)CC[C@]3(C)[C@H](CCC4[C@@]5(C)CC[C@H](O)C(C)(C)[C@@H]5CC[C@]43C)[C@@H]12` (stereo not given in full), the IC50 came to 130 nM in experiment [1] and 33 nM in experiment [2].

On to `C=C(C)[C@@H]1CC[C@]2(C(=O)NCCCCCCCC(=O)NCC(O)CC(=O)O)CC[C@]3(C)[C@H](CCC4[C@@]5(C)CC[C@H](O)C(C)(C)[C@@H]5CC[C@]43C)[C@@H]12` (stereo not given in full), for which the IC50 was determined as 200 nM in experiment [1] and 33 nM in experiment [2]. The compound `C=C(C)[C@@H]1CC[C@]2(C(=O)NCCCCCCCNC(=O)CCCC(=O)O)CC[C@]3(C)[C@H](CCC4[C@@]5(C)CC[C@H](O)C(C)(C)[C@@H]5CC[C@]43C)[C@@H]12` (stereo not given in full) came in with an IC50 in experiment [1] of 20 nM. In other words, the double-digit nanomolar range. Consider `C=C(C)[C@@H]1CC[C@]2(C(=O)NCCCCCCCC(=O)NC(C)CC(=O)O)CC[C@]3(C)[C@H](CCC4[C@@]5(C)CC[C@H](O)C(C)(C)[C@@H]5CC[C@]43C)[C@@H]12` (stereo not given in full), for which 130 nM corresponded to half-maximal inhibition in experiment [1] (IC50). Turning to `C=C(C)[C@@H]1CC[C@]2(C(=O)NCCCCCCCC(=O)NCCCCC(=O)O)CC[C@]3(C)[C@H](CCC4[C@@]5(C)CC[C@H](O)C(C)(C)[C@@H]5CC[C@]43C)[C@@H]12` (stereo not given in full), inhibition in experiment [1] was half-maximal at 61 nM (IC50).

As for `C=C(C)[C@@H]1CC[C@]2(C(=O)NCCCCCCCC(=O)Nc3ccc(C(=O)O)cc3)CC[C@]3(C)[C@H](CCC4[C@@]5(C)CC[C@H](O)C(C)(C)[C@@H]5CC[C@]43C)[C@@H]12` (stereo not given in full), the 50% inhibitory concentration (IC50) in experiment [1] came out at 70 nM; in experiment [2], 26 nM.

Consider `C=C(C)[C@@H]1CC[C@]2(C(=O)NCCCCCCCC(=O)O)CC[C@]3(C)[C@H](CCC4[C@@]5(C)CC[C@H](O)C(C)(C)[C@@H]5CC[C@]43C)[C@@H]12` (stereo not given in full), for which the IC50 in experiment [1] was 750 nM; in experiment [2], 465 nM. In the case of `C=C(C)[C@@H]1CC[C@]2(C(=O)NCCCCCCCCCCCC(=O)O)CC[C@]3(C)[C@H](CCC4[C@@]5(C)CC[C@H](O)C(C)(C)[C@@H]5CC[C@]43C)[C@@H]12` (stereo not given in full), the half-inhibitory concentration (IC50) is 550 nM in experiment [1] and 250 nM in experiment [2]. For `C=C(C)[C@@H]1CC[C@]2(C(=O)NCCCCCCCC(=O)N[C@@H](C)C(=O)O)CC[C@]3(C)[C@H](CCC4[C@@]5(C)CC[C@H](O)C(C)(C)[C@@H]5CC[C@]43C)[C@@H]12` (stereo not given in full), the IC50 in experiment [1] stood at 92 nM; in experiment [2], 62 nM. In experiment [1], `C=C(C)[C@@H]1CC[C@]2(C(=O)NCCCCCCCC(=O)NC(CC(=O)O)C(F)(F)F)CC[C@]3(C)[C@H](CCC4[C@@]5(C)CC[C@H](O)C(C)(C)[C@@H]5CC[C@]43C)[C@@H]12` (stereo not given in full) came in with an IC50 of 155 nM. Take `C=C(C)[C@@H]1CC[C@]2(C(=O)NCCCCCCCC(=O)N[C@H](CO)C(=O)O)CC[C@]3(C)[C@H](CCC4[C@@]5(C)CC[C@H](O)C(C)(C)[C@@H]5CC[C@]43C)[C@@H]12` (stereo not given in full): in experiment [1], half-maximal inhibition (IC50) required 1900 nM. With `C=C(C)[C@@H]1CC[C@]2(C(=O)NCCCCCCCCCC(=O)O)CC[C@]3(C)[C@H](CCC4[C@@]5(C)CC[C@H](O)C(C)(C)[C@@H]5CC[C@]43C)[C@@H]12` (stereo not given in full), the figures for the IC50 in experiment [1] and in experiment [2] were 600 nM and 420 nM, respectively. `C=C(C)[C@@H]1CC[C@]2(C(=O)NCCCCCCCC(=O)N[C@@H](CC(N)=O)C(=O)O)CC[C@]3(C)[C@H](CCC4[C@@]5(C)CC[C@H](O)C(C)(C)[C@@H]5CC[C@]43C)[C@@H]12` (stereo not given in full) had an IC50 in experiment [1] of 950 nM. Regarding `C=C(C)[C@@H]1CC[C@]2(C(=O)NCCCCCCCC(=O)N[C@@H](Cc3ccccc3)C(=O)O)CC[C@]3(C)[C@H](CCC4[C@@]5(C)CC[C@H](O)C(C)(C)[C@@H]5CC[C@]43C)[C@@H]12` (stereo not given in full), the IC50 in experiment [1] came out at 2000 nM. Take `C=C(C)[C@@H]1CC[C@]2(C(=O)NCCCCCCCC(=O)N[C@@H](CC(=O)O)C(=O)O)CC[C@]3(C)[C@H](CCC4[C@@]5(C)CC[C@H](O)C(C)(C)[C@@H]5CC[C@]43C)[C@@H]12` (stereo not given in full): the IC50 in experiment [1] is 18000 nM. In experiment [1], `C=C(C)[C@@H]1CC[C@]2(C(=O)NCCCCCCCC(=O)NC(F)CC(=O)O)CC[C@]3(C)[C@H](CCC4[C@@]5(C)CC[C@H](O)C(C)(C)[C@@H]5CC[C@]43C)[C@@H]12` (stereo not given in full) yielded an IC50 of 95 nM. This IC50 is about 190-fold lower than that of the compound before.

As for `C=C(C)[C@@H]1CC[C@]2(C(=O)NCCCCCCCNC(=O)c3cccc(C(=O)O)c3)CC[C@]3(C)[C@H](CCC4[C@@]5(C)CC[C@H](O)C(C)(C)[C@@H]5CC[C@]43C)[C@@H]12` (stereo not given in full), the IC50 in experiment [1] was determined as 105 nM; in experiment [2], 40 nM. For `C=C(C)[C@@H]1CC[C@]2(C(=O)NCCCCCCCCCCC(=O)O)CC[C@]3(C)[C@H](CCC4[C@@]5(C)CC[C@H](O)C(C)(C)[C@@H]5CC[C@]43C)[C@@H]12` (stereo not given in full), in that order: 230 nM and 443 nM. Turning to `C=C(C)[C@@H]1CC[C@]2(C(=O)NCCCCCCCC(=O)N[C@@H](CC(C)C)[C@H](O)CC(=O)O)CC[C@]3(C)[C@H](CCC4[C@@]5(C)CC[C@H](O)C(C)(C)[C@@H]5CC[C@]43C)[C@@H]12` (stereo not given in full), the values for the IC50 in experiment [1] and in experiment [2] were 50 nM and 44 nM, respectively. On the same counts, the results for `C=C(C)[C@@H]1CC[C@]2(C(=O)NCCCCCCCNC(=O)c3ccc(C(=O)O)cc3)CC[C@]3(C)[C@H](CCC4[C@@]5(C)CC[C@H](O)C(C)(C)[C@@H]5CC[C@]43C)[C@@H]12` (stereo not given in full) are 110 nM and 22 nM.

Regarding `C=C(C)[C@@H]1CC[C@]2(C(=O)NCCCCCCCC(=O)NC(C)(C)C(=O)O)CC[C@]3(C)[C@H](CCC4[C@@]5(C)CC[C@H](O)C(C)(C)[C@@H]5CC[C@]43C)[C@@H]12` (stereo not given in full), the IC50 came to 133 nM in experiment [1] and 89 nM in experiment [2].

On to `C=C(C)[C@@H]1CC[C@]2(C(=O)NCCCCCCCC(=O)NC(CC(=O)O)c3ccccc3)CC[C@]3(C)[C@H](CCC4[C@@]5(C)CC[C@H](O)C(C)(C)[C@@H]5CC[C@]43C)[C@@H]12` (stereo not given in full), for which the IC50 came out at 85 nM in experiment [1] and 47 nM in experiment [2]. The compound `C=C(C)[C@@H]1CC[C@]2(C(=O)NCCCCCCCC(=O)N3CCCC(C(=O)O)C3)CC[C@]3(C)[C@H](CCC4[C@@]5(C)CC[C@H](O)C(C)(C)[C@@H]5CC[C@]43C)[C@@H]12` (stereo not given in full) gave a 50% inhibitory concentration (IC50) in experiment [1] of 185 nM. Take `C=C(C)[C@@H]1CC[C@]2(C(=O)NCCCCCCCC(=O)NCC(=O)O)CC[C@]3(C)[C@H](CC[C@@H]4[C@@]5(C)CC[C@H](O)C(C)(C)[C@@H]5CC[C@]43C)[C@@H]12`: the IC50 in experiment [1] was 150 nM; in experiment [2] it was 156 nM. For `C=C(C)[C@@H]1CC[C@]2(C(=O)NCCCCCCCNC(=O)CC(=O)O)CC[C@]3(C)[C@H](CCC4[C@@]5(C)CC[C@H](O)C(C)(C)[C@@H]5CC[C@]43C)[C@@H]12` (stereo not given in full), in that order: 50 nM and 34 nM.

The record behind these values is ChEMBL document CHEMBL1129508, “Betulinic acid derivatives: a new class of specific inhibitors of human immunodeficiency virus type 1 entry” (J Med Chem, 1996).
